# Rows were chosen to be rich in hits. Some 1.3% of all compounds tested hit in one or more screens of this group.
# ANO1 activ – TMEM16A chloride channel activators or potentiators, primary screen, cell-based, HTS. Anoctamin-1 (Mus musculus), Q8BHY3. HEK293 TMEM16A/YFP-H148Q/I152L, iodide quench fluorescence; stronger effect = lower value. B-score at 10 µM. 340,000 tested, 0.3% active. AID 623877, 2012;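 active = fluorescence-ratio B-score plate-corrected deviation score at least 3 library SD below zero, with starting fluorescence score within 5 deviations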;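 note: channel opened by trigger with iodide after compound preincubation; score built on the fluorescence ratio of max minus min over baseline; more negative score means more quench and so TMEM16A activation or potentiation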
# DAGLB inhibitor – DAGLB lipase inhibitors, primary screen, biochemical, fluorescence, HTS; HEK293T DAGLB membrane lysate, EnzChek fluorogenic substrate; inhibition, % at 5.17 µM; 340,000 tested, 0.059% active; AID 504411, 2011; in the data active = inhibition above about 34%;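 note: 0% = enzyme with vehicle and 100% = wells lacking enzyme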
# Target sequence (Q8NCG7 whole entry, looked up): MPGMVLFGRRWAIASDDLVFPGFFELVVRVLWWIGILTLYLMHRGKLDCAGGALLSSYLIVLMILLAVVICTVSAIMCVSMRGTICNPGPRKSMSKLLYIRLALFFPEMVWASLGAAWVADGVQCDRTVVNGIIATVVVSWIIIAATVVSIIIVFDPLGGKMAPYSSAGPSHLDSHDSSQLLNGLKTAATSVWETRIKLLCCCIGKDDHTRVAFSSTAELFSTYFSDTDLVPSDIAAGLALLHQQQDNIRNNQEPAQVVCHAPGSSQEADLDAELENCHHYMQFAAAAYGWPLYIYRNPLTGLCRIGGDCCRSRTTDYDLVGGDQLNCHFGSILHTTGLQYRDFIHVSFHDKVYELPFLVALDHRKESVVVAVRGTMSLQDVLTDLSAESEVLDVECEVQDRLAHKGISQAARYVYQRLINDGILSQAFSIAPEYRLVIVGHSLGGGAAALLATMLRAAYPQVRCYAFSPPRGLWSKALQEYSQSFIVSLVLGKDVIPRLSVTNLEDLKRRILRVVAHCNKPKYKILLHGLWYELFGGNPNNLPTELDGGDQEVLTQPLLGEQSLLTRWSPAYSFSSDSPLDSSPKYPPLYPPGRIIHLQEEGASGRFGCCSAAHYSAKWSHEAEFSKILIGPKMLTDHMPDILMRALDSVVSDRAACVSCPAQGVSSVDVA
# ANO1 block – TMEM16A chloride channel inhibitors, primary screen, cell-based, HTS | Anoctamin-1 (Mus musculus), Q8BHY3 | HEK293 TMEM16A/YFP iodide influx fluorescence, ionomycin | normalized B-score (activity score, 25-100; higher = stronger inhibition) at 10 µM | 310,000 tested, 1.2% active | AID 588511, 2011;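 active = ratio plate-corrected score three or more library SD toward inhibition, starting fluorescence score within five deviations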;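 note: score derived from kinetic fluorescence span divided by baseline fluorescence per well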
# MT1-MMP act inh – blockers of MT1-MMP proenzyme processing, primary screen, HT1080 RFP-PRO-GFP cells, GFP/RFP fluorescence; 360,000 tested, 0.061% active; AID 651647, 2012; GFP/RFP ratio fluorescence, overnight; percent of plate control window, DMSO zero; Matrix metalloproteinase-14 (Homo sapiens), P50281; GFP/RFP ratio change, % at 20 µM;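 active = GFP/RFP ratio change of at least 30% with cell ATP level not reduced by more than half and red fluorescence within 50% of control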
#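 system = RFP-PRO-GFP reporter HT1080 cells | dosing = 20 µM single dose, 1% DMSO | timing = overnight cell settling, then overnight compound exposure, 37 °C, 5% CO2 | read-out basis = GFP/RFP fluorescence ratio | controls = DMSO and RFP-L50D-GFP cell wells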
# An asterisk follows results filed as active; i = inactive; / = not tested or not shown.
SMILES,ANO1 activ,DAGLB inhibitor,ANO1 block,MT1-MMP act inh
O=C(CSc1nc2nc(-c3cccs3)cc(C(F)(F)F)c2c(=O)[nH]1)Nc1c(F)c(F)c(F)c(F)c1F,i,10,100*,-9
O=S(=O)(N/N=C1/CC(c2ccccc2)Oc2ccccc21)c1ccc(Br)cc1 (stereo not given),i,10,25*,-3
O=C(CCl)N1CCN2C(=O)c3ccccc3C12c1ccc(Cl)cc1 (stereo not given),i,3,i,-3
CCOc1ccc2c(C)cc(=O)oc2c1OCC,i,4,i,-1
CCCCCCCCCC(=O)N1CCN(c2cc3c(cc2F)c(=O)c(C(=O)O)cn3CC)CC1,-8.6*,-2,i,-3
CC(C)Cc1ccc(C(C)C(N)=NCCc2ccccc2)cc1 (stereo not given),i,2,i,-26
c1ccc2[nH]c(CN3CCOCC3)nc2c1,i,2,i,3
O=C(O)Cc1ccc(NC(=O)CCN2C(=O)c3ccc([N+](=O)[O-])cc3C2=O)cc1,-6.3*,1,/,-1
S=C(NCCSCc1c(Cl)cccc1Cl)Nc1ccccc1,i,-4,100*,2
Cc1ccccc1Nc1nc(Nc2ccccc2C)nc(SC2=NCCS2)n1,i,-3,25*,1
NC(=O)NC(=O)C(c1ccccc1)N1CCN(S(=O)(=O)Cc2ccccc2)CC1 (stereo not given),i,-2,/,6
CC(C)C[C@@H]1O[C@H](C(C)C)Cc2[nH][nH]c(=O)c21,/,/,/,1
COc1ccc(-c2n[nH]c(C)c2-c2ccc(Cl)cc2)c(O)c1,i,-1,i,2
CCN(CC)C(=O)c1cccc(-c2csc(C(C)(O)c3ccncc3)n2)c1 (stereo not given),/,/,/,-8
COc1ccc(C(=O)Nc2ccccc2)cc1NC(=O)c1ccc([N+](=O)[O-])cc1,-7.2*,0,i,5
CC1(C)SC(=S)N(/N=C/c2ccc(O)cc2)C1N(O)C(=O)Nc1ccc([N+](=O)[O-])cc1 (stereo not given),i,-1,100*,-2
Cc1ccc(-c2nn(-c3ccccc3)cc2CSC(=N)N)cc1,i,0,25*,-3
CC(C)(C)N(Cc1ccccc1)C(=O)COC(=O)Cn1[nH]c(=O)c2ccccc2c1=O,/,-4,/,-7
COc1ccc(Cc2noc(CN3CCN(Cc4cccc(Cl)c4)CC3)n2)cc1OC,i,0,i,1
O=C(NC1CCCCC1)c1sc(=S)n2c1[nH]c(=O)c1ccccc12,i,7,100*,2
FC(F)Sc1ccc(NC(=S)NCC2CCCCC2)cc1,i,-9,100*,-32
O=C(NCCCCNC(=O)c1cccs1)c1cccs1,i,-1,i,-3
Cc1ccc(S(=O)(=O)Nc2ccc3c4c(cccc24)CC3)c(C)c1,i,-4,i,-7
C=CCNc1nc(Nc2ccc(OC)c(OC)c2)c2sc(-c3ccccc3)cc2n1,/,/,/,8
O=c1[nH]nc(Sc2ccccc2)c(=S)[nH]1,/,2,/,-3
SMILES,ANO1 activ,DAGLB inhibitor,ANO1 block,MT1-MMP act inh
O=C(NC(=S)NNC(=O)c1ccc(Cl)cc1Cl)c1cccnc1,i,0,i,4
Cc1ccc(F)c(NC(=O)/C(C#N)=C(\O)c2ccc(C(C)(C)C)cc2)c1,i,20,25*,3
C=C1CCN([C@@H](CC(C)C)C(=O)O)S(=O)(=O)c2ccccc21,i,-1,i,2
CC1(C(=O)Nc2ccc3c(c2)OCCO3)CN(S(C)(=O)=O)CC(=O)N1CCc1ccccc1F (stereo not given),/,/,/,0
Cc1ccc(NC(=O)c2c(Cl)nc3ccccn23)cc1,-6.1*,0,i,3
CCC(Oc1ccccc1)C(=O)Nc1nnc(C)s1 (stereo not given),i,5,i,-2
Cn1c(=O)c(C#N)c(-c2ccc(F)cc2)c2cc(C(=O)c3cc(Cl)cc(Cl)c3O)cnc21,i,17,100*,7
CN(CC(=O)NCCc1ccccc1)S(=O)(=O)c1cccs1,-5.4*,-3,i,-2
CC(Nc1nc(-c2ccc(F)cc2)cs1)c1nc2cc(C(F)(F)F)ccc2n1CCOCCO (stereo not given),i,0,i,0
Cc1ccccc1CSCCNC(=S)Nc1ccccc1,i,-5,i,6
O=C(Nc1cccc(Cl)c1)N1CCN2C(=O)c3ccccc3C12c1ccccc1 (stereo not given),i,-8,25*,-18
CCOc1ccc(-n2c(SCC(=O)Nc3ccc(CC)cc3)nc3n[nH]c(C)c3c2=N)cc1,-6.4*,2,i,0
COc1ccc(S(=O)(=O)N2CCC[C@H]2C(=O)N2CCC[C@H]2C(=O)NCc2ccncc2)cc1C,/,/,/,5
Cc1cc2nc(C)n(CCCNC(=O)Nc3cccc4ccccc34)c2cc1C,i,-3,25*,6
CCCCCCCCCCOC(=O)Cn1c(COc2ccccc2OC)[n+](C)c2ccccc21,-5.8*,6,100*,-13
CCOC(=O)c1sc(NC(=O)c2ccc(Cl)s2)cc1C,-15*,-2,i,-3
CCN(C(=O)CSc1nnc(-c2ccc(OC)cc2)n1C(C)C)C1CCS(=O)(=O)C1 (stereo not given),i,-1,/,2
CN1C[C@@H]2[C@@H]3C(=O)N(C)C(=O)[C@@H]3[C@](Cc3ccccc3)(C1=O)N2C(=O)c1ccccc1,i,-6,/,-1
CCCc1ccc(Oc2coc3cc(OCC(=O)Nc4ccccc4C)ccc3c2=O)cc1,-5.2*,-39,i,2
CCC(C)c1ccc(S(=O)(=O)N2CCN(C(=O)c3ccc(Cl)c(S(=O)(=O)N4CCOCC4)c3)CC2)cc1 (stereo not given),i,1,/,-11
CSc1cccc(NC(=O)c2ccc(CN3CCc4ccccc4C3)cc2)c1,i,-8,100*,5
NS(=O)(=O)c1ccc(CCNS(=O)(=O)Cc2ccc(Cl)cc2)cc1,i,1,i,-1
CCc1ccccc1N(CC(=O)NC1CCCCC1)C(=O)CCC(=O)Nc1ccccn1,-5.8*,3,i,1
COc1ccccc1OCc1nnc(SCC(=O)c2cc(Cl)ccc2OC)o1,i,-5,100*,0
